Measurements pooled from the literature.
Compare with care: the assays were run in different laboratories.
Target: Delta-type opioid receptor (OPRD1, Homo sapiens, UniProt P41143)

| SMILES | assay | setting | Ki [nM] |
| --- | --- | --- | --- |
| Cc1cc(F)ccc1/N=N/C(=O)NCC1(N(C)C)CCCCC1 | cell-free assay |  | 12000 |
| C[C@@H](NC(=O)[C@@H](N)Cc1ccc(O)cc1)C(=O)NCC(=O)N[C@@H](Cc1ccc(Cl)cc1)C(=O)N(C)CCC[C@@]1(c2ccc(F)cc2)OCc2cc(C#N)ccc21 | cell-free assay |  | 1.6 |
| Oc1ccc2c3c1O[C@H]1c4ncc(-c5ccccc5)cc4C[C@@]4(OCCCc5cccnc5)[C@@H](C2)N(CC2CC2)CC[C@]314 | ligand displacement, radioligand | cell membranes | 5.89 |
| Cc1cc(O)cc(C)c1C[C@H](N)C(=O)N1Cc2ccccc2C[C@H]1C(=O)NCC(=O)NCc1ccc(Cl)cc1 | ligand displacement, radioligand | cell membranes | 0.26 |
| Cc1cc(/N=N/C(=O)NCC2(N(C)C)CCCCC2)ccc1F | cell-free assay |  | 30000 |
| Cc1cc(O)cc(C)c1C[C@H](N)C(=O)N1Cc2ccccc2C[C@H]1C(=O)NCC(=O)NCc1ccc([N+](=O)[O-])cc1 | ligand displacement, radioligand | cell membranes | 0.39 |
| CCCC[C@@H](NC(=O)[C@@H](N)Cc1c(C)cc(O)cc1C)C(=O)NCC(=O)N[C@@H](Cc1ccc(F)cc1)C(=O)N(C)CCC[C@@]1(c2ccc(F)cc2)OCc2cc(C#N)ccc21 | cell-free assay |  | 0.8 |
| Cc1ccc(CNC(=O)CNC(=O)[C@@H]2Cc3ccccc3CN2C(=O)[C@@H](N)Cc2c(C)cc(O)cc2C)cc1 | ligand displacement, radioligand | cell membranes | 0.31 |
| CCCC[C@@H](NC(=O)[C@@H](N)Cc1ccc(O)cc1)C(=O)NCC(=O)N[C@@H](Cc1ccc(F)cc1)C(=O)N(C)CCC[C@@]1(c2ccc(F)cc2)OCc2cc(C#N)ccc21 | cell-free assay |  | 1.4 |
| CCCCCCCCC[C@@H]1CC(=O)NCC(=O)N[C@H](Cc2ccc(O)cc2)C(=O)NCC(=O)N[C@@H](Cc2ccccc2)C(=O)O1 | ligand displacement, radioligand |  | 21000 |
| C[C@@H](NC(=O)C[C@@H](N)Cc1ccc(O)cc1)C(=O)NCC(=O)N[C@@H](Cc1ccccc1)C(=O)NNC(=O)[C@H](Cc1ccccc1)NC(=O)CNC(=O)[C@@H](C)NC(=O)C[C@@H](N)Cc1ccc(O)cc1 | ligand displacement, radioligand |  | 480 |
| CCCCC/C=C\C/C=C\C/C=C\C/C=C\CCCC(=O)O | ligand displacement, radioligand | cell membranes | 4800 |
| COc1ccsc1CNCC[C@@]1(c2ccccn2)CCOC2(CCCC2)C1 | cell-free assay |  | 1400 |
